According to ChEMBL document CHEMBL3627690, “Scaffold-Hopping and Structure-Based Discovery of Potent, Selective, And Brain Penetrant N-(1H-Pyrazol-3-yl)pyridin-2-amine Inhibitors of Dual Leucine Zipper Kinase (DLK, MAP3K12)” (J Med Chem, 2015):
Active and inactive are the calls of the source. The calls are words filed in the database; no cut-off is given here.

Experiments:
[1] = target: CDK8/Cyclin C (Homo sapiens) (UniProt P49336+P24863); assay: Inhibition of […]/cyclinC (unknown origin) at 1 uM by FRET method; format: protein-complex assay
Outline: (§1)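 SelectScreen panel of 58 kinases, each tested at a single 1 µM compound concentration. Read-out was Z′-LYTE FRET of labeled peptide phosphorylation, run by the vendor's protocols, reported as percent inhibition.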

[2] = target: BDNF/NT-3 growth factors receptor (Homo sapiens, UniProt Q16620); assay: Inhibition of TrkB (unknown origin) by FRET method
Sequence of BDNF/NT-3 growth factors receptor (Q16620 whole entry): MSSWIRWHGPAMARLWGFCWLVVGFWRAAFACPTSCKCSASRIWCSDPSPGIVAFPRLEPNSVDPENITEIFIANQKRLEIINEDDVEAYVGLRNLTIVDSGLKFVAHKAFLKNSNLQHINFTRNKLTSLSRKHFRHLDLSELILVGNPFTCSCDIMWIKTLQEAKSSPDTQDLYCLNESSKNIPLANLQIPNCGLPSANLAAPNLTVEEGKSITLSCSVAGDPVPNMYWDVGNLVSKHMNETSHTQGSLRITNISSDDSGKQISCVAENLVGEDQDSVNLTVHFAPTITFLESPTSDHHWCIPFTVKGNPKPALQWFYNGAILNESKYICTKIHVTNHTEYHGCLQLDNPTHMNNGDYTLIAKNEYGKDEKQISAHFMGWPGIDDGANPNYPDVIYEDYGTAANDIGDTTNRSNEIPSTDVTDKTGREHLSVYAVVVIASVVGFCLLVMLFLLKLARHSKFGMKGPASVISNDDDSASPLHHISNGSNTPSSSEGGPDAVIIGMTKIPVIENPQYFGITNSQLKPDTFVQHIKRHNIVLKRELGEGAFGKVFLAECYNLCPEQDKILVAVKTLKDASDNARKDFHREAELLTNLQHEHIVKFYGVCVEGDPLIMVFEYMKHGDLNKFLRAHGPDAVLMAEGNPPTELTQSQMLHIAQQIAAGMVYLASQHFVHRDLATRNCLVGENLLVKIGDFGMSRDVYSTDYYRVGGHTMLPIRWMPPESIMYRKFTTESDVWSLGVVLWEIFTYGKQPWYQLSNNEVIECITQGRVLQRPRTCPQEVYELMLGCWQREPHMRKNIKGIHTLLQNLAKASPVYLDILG
Outline: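 Biochemical IC50 determination from a 10-point dose-response in an enzymatic Z′-LYTE assay. Labeled-peptide phosphorylation was read by FRET under the vendor's protocols.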

[3] = target: RAC-alpha serine/threonine-protein kinase (Homo sapiens) (UniProt P31749); assay: Inhibition of AKT1 (unknown origin) at 1 uM by FRET method; outline: as §1
Sequence of RAC-alpha serine/threonine-protein kinase (Homo sapiens) (P31749 whole entry): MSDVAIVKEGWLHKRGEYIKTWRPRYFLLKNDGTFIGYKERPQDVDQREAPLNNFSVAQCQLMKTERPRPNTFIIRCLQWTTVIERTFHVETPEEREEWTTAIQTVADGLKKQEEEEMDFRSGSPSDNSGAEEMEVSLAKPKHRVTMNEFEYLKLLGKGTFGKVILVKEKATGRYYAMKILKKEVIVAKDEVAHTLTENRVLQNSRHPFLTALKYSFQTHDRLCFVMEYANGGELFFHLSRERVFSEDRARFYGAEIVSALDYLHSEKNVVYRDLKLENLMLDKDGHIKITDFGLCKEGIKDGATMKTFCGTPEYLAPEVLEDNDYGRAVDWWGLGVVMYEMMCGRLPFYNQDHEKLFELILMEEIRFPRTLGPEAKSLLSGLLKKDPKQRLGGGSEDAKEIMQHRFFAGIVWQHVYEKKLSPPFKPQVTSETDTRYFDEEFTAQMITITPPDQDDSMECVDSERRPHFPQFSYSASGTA

HEK293 = assay: Effect on total JNK protein level in HEK293 cells transfected with Flag DLK (unknown origin) at 0.1 to 10 uM incubated for 5 hrs by Western blot analysis; conditions: human, hek293, 5 h
[4] = target: Casein kinase II subunit alpha (Homo sapiens) (UniProt P68400); assay: Inhibition of CK2alpha1 (unknown origin) at 1 uM by FRET method; outline: as §1
Sequence of Casein kinase II subunit alpha (Homo sapiens) (P68400 whole entry, looked up): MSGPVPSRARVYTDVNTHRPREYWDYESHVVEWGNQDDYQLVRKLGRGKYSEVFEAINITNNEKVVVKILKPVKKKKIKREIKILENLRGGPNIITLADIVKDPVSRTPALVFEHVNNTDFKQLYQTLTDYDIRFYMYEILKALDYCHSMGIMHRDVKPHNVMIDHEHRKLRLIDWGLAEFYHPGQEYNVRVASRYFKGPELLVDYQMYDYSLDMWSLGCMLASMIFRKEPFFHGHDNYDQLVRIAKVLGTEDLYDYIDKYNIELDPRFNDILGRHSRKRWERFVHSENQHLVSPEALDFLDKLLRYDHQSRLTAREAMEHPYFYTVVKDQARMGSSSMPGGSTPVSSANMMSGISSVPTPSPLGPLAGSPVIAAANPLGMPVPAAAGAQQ

[5] = target: T1, Mitogen-activated protein kinase kinase kinase 12 (Homo sapiens) (UniProt Q12852); assay: Inhibition of Flag DLK (unknown origin) transfected in HEK293 cells assessed as reduction of phosphorylation of c-Jun at 0.1 to 10 uM incubated for 5 hrs measured by Western blot analysis; format: cell-based
T1 sequence (whole entry): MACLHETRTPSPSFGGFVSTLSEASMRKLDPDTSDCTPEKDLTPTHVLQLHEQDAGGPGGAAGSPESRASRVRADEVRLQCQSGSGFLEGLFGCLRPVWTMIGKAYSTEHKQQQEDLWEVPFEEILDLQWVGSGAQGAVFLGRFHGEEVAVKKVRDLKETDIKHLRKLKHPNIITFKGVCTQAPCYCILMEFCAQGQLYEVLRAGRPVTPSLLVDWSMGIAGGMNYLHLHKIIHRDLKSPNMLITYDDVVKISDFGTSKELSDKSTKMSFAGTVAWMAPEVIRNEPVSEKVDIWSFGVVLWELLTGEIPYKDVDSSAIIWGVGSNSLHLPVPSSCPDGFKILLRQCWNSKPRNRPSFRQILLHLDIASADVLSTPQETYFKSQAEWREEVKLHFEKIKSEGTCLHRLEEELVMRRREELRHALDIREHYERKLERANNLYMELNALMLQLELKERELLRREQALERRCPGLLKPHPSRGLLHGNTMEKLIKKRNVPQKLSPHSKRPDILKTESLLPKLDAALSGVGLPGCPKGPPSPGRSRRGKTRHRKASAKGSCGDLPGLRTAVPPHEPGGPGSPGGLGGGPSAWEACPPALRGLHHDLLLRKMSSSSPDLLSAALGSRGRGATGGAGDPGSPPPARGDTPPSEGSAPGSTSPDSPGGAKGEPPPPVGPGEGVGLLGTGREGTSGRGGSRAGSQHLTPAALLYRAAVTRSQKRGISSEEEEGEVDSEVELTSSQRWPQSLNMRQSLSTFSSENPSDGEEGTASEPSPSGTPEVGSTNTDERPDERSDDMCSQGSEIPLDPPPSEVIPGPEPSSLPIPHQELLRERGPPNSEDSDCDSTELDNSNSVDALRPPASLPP
Outline: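 HEK293 cells were transfected with Flag-tagged DLK, with kinase-dead DLK K152A as comparator, 24 h before compound addition. Cells were then exposed to compound for 5 h. Phospho-MKK4, phospho-MKK7, phospho-JNK and phospho-c-Jun were probed.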

[6] = target: Mitogen-activated protein kinase 8 (Homo sapiens, UniProt P45983); assay: Inhibition of JNK1 (unknown origin) by FRET method
Sequence of Mitogen-activated protein kinase 8 (P45983 whole entry): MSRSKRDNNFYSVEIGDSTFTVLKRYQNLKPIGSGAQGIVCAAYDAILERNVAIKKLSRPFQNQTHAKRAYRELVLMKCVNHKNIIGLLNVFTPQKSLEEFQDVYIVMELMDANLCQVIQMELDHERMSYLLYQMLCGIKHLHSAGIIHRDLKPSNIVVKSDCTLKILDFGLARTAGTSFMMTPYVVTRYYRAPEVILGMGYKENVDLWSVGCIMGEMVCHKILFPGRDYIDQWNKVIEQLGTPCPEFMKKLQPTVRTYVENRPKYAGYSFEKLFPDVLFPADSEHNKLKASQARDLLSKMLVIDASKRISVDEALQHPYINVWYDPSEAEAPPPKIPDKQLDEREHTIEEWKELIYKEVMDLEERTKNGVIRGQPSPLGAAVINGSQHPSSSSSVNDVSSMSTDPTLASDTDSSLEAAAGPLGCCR
Outline: (§2)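 JNK1, JNK2 and JNK3 IC50 values came from a 10-point dose–response enzymatic assay.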

[7] = target: cAMP-dependent protein kinase (PKA) (Homo sapiens) (UniProt P22694+P17612+P22612); assay: Inhibition of PKA (unknown origin) at 1 uM by FRET method; format: protein assay
Outline: (§3)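 Single-point screen at 1 uM against a panel of 58 representative kinases. Readout was labeled-peptide phosphorylation by FRET (Z′-LYTE), using the vendor's protocols.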

[8] = Neuroprotective activity in Wistar rat DRG neuronal cells by neurodegeration assay; format: functional, cell-based
[9] = target: Mitogen-activated protein kinase 3 (Homo sapiens) (UniProt P27361); assay: Inhibition of ERK1 (unknown origin) at 1 uM by FRET method; outline: as §1
[10] = target: Tyrosine-protein kinase SYK (Homo sapiens) (UniProt P43405); assay: Inhibition of Syk (unknown origin) at 1 uM by FRET method; outline: as §3
[11] = target: Mitogen-activated protein kinase 10 (Homo sapiens, UniProt P53779); assay: Inhibition of JNK3 (unknown origin) by FRET method; outline: as §2
[12] = target: Tyrosine-protein kinase BTK (Homo sapiens) (UniProt Q06187); assay: Inhibition of BTK (unknown origin) at 1 uM by FRET method; outline: as §1
[13] = target: Macrophage colony-stimulating factor 1 receptor (Homo sapiens, UniProt P07333); assay: Inhibition of CSF1R (unknown origin) at 1 uM by FRET method; outline: as §1
Sequence of Macrophage colony-stimulating factor 1 receptor (P07333 whole entry): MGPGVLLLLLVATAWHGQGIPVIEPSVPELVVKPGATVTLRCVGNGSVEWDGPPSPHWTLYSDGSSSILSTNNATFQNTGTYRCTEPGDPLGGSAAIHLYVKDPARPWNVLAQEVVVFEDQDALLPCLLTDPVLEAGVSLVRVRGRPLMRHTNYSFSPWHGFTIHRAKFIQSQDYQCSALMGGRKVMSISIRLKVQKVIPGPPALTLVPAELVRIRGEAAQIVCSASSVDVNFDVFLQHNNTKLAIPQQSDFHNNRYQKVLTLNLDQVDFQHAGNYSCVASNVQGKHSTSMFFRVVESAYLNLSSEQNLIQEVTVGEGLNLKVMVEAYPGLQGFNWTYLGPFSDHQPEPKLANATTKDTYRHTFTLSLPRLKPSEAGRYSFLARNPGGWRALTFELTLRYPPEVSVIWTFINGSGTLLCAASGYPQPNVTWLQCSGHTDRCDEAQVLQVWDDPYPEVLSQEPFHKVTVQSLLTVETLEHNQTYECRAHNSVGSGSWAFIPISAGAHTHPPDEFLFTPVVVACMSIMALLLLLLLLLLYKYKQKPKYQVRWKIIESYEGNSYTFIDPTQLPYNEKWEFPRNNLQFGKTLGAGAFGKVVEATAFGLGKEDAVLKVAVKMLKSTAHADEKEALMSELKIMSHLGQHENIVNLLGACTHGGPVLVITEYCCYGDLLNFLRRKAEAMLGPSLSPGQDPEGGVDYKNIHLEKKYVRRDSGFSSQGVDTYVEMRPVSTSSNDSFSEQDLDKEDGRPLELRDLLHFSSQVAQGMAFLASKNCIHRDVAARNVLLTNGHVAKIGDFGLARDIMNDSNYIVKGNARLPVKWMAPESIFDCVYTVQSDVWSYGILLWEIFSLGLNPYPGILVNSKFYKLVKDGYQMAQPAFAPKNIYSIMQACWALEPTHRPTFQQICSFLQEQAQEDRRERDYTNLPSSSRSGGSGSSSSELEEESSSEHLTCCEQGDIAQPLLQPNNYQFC

[14] = target: Mast/stem cell growth factor receptor Kit (Homo sapiens, UniProt P10721); assay: Inhibition of Kit (unknown origin) by FRET method
[15] = target: Ribosomal protein S6 kinase alpha-3 (Homo sapiens) (UniProt P51812); assay: Inhibition of Rsk2 (unknown origin) at 1 uM by FRET method; outline: as §3
Sequence of Ribosomal protein S6 kinase alpha-3 (Homo sapiens) (P51812 whole entry): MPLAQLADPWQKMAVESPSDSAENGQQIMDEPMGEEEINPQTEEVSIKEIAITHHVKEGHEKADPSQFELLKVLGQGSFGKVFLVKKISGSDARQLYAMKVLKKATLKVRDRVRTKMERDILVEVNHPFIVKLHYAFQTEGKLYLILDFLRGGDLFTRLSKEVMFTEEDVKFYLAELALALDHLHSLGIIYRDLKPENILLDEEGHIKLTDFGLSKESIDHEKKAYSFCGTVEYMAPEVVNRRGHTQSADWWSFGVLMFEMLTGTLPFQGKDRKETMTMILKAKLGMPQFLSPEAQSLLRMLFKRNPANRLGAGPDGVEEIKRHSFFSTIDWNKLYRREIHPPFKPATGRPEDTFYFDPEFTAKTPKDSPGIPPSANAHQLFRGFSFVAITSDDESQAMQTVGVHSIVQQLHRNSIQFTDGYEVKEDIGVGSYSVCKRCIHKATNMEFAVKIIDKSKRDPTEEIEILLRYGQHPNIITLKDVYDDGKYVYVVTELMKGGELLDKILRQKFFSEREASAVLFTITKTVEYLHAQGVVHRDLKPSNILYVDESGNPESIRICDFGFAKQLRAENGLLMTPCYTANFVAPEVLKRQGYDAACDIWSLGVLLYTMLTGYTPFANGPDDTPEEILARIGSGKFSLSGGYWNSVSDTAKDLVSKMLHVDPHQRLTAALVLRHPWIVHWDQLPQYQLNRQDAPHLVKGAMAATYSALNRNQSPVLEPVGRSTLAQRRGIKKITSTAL

[16] = target: Tyrosine-protein kinase ABL1 (Homo sapiens) (UniProt P00519); assay: Inhibition of Abl (unknown origin) at 1 uM by FRET method; outline: as §1
Sequence of Tyrosine-protein kinase ABL1 (Homo sapiens) (P00519 whole entry): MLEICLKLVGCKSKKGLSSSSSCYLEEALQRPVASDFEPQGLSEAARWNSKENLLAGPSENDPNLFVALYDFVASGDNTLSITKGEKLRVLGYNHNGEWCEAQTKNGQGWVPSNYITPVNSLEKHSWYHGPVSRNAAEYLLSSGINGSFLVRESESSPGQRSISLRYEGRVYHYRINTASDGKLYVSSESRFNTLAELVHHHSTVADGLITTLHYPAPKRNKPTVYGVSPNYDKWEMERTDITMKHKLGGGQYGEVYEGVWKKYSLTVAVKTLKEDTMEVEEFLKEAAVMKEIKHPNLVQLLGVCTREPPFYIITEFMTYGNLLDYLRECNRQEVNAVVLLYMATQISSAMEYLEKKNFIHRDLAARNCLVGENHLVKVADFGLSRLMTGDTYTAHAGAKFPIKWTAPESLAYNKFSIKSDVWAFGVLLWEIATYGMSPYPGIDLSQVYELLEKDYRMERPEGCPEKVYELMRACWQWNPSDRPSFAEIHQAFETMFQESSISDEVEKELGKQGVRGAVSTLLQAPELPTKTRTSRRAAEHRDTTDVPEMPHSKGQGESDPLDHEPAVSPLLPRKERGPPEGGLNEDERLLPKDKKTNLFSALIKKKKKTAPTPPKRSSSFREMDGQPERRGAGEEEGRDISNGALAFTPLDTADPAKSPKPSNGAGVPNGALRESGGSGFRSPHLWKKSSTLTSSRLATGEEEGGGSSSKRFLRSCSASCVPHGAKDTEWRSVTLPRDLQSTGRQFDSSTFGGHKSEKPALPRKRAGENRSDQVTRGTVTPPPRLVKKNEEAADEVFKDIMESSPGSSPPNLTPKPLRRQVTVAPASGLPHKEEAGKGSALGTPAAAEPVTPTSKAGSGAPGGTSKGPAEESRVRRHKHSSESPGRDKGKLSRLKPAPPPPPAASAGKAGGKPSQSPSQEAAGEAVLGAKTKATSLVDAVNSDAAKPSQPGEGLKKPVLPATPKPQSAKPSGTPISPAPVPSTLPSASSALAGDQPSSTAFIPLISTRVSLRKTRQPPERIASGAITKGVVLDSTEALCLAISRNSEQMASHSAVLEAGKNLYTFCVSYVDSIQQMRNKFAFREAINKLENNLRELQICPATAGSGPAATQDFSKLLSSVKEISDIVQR

human MDR1 = assay: Efflux ratio of permeability across basolateral to apical over apical to basolateral side in MDCK cells transfected with human MDR1 at 5 uM by LC-MS/MS analysis; conditions: dog
[17] = target: Serine/threonine-protein kinase mTOR (Homo sapiens) (UniProt P42345); assay: Inhibition of mTOR (unknown origin) at 1 uM by FRET method; outline: as §3
[18] = target: Mitogen-activated protein kinase 14 (Homo sapiens) (UniProt Q16539); assay: Inhibition of p38alpha (unknown origin) at 1 uM by FRET method; outline: as §3
[19] = target: Glycogen synthase kinase-3 beta (Homo sapiens, UniProt P49841); assay: Inhibition of GSK3beta (unknown origin) by FRET method
[20] = Volume of distribution at steady state in […] rat at 0.4 or 1 mg/kg, iv and 1 or 5 mg/kg, po; format: ADME, organism-based; conditions: in vivo, read-out: Vdss
Outline: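 Rat PK: iv dosing at 0.4 or 1 mg/kg as a 60% PEG solution, po dosing at 1 or 5 mg/kg as an aqueous suspension with 1% methylcellulose.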

[21] = target: Mitogen-activated protein kinase kinase kinase 11 (Homo sapiens, UniProt Q16584); assay: Inhibition of MLK3 (unknown origin) at 1 uM by FRET method; outline: as §3

inhibition [1]: 11.6%
IC50 [2]: 1190 nM
inhibition [3]: -3.6%
inhibition [4]: 1.3%
inhibition [5]: Active
IC50 [6]: 1040 nM
inhibition [7]: 4%
EC50 [8]: 2150 nM
inhibition [9]: 0.6%
inhibition [10]: 41.2%
IC50 [11]: 2100 nM
inhibition [12]: 32.4%
inhibition [13]: 51.8%
IC50 [14]: 534 nM
inhibition [15]: 5.7%
inhibition [16]: 8.4%
efflux ratio at 5 µM (human MDR1): 1.4
inhibition [17]: 9.2%
inhibition [18]: 14.6%
IC50 [19]: 682 nM
Vd [20]: 4.4 L/kg
inhibition [21]: 1.4%
Compound: N#Cc1ccnc(Nc2cc(C3CCN(C4COC4)CC3)n(C3CCCC3)n2)c1
Activity (HEK293): Non-toxic
